Measured values as given in ChEMBL document CHEMBL2380281, “Synthesis of proline analogues as potent and selective cathepsin S inhibitors” (Bioorg Med Chem Lett, 2013).
Activity calls are given as the source filed them. The rule behind the calls is not given here.

Assays:
[1] = Metabolic stability in human liver microsomes assessed as compound remaining at 5 uM after 60 mins; type: ADME, Microsome; conditions: read-out: Stability
Procedure, shortened: (§1)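 Compound at 5 µM incubated 60 min with mouse, rat, dog or human liver microsomes, in duplicate; result given as percentage of parent remaining.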

[2] = Half life in beagle dog at 1 mg/kg, iv and 10 mg/kg, po; type: ADME, organism-based, Canis lupus familiaris; conditions: in vivo
Procedure, shortened: (§2)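 Male beagle dogs aged 14 months dosed once, 10 mg/kg orally or 1 mg/kg intravenously, n = 3 per route; pharmacokinetic parameters calculated.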

[3] = Oral bioavailability in beagle dog at 10 mg/kg; type: ADME, organism-based, Canis lupus familiaris; conditions: in vivo; procedure, shortened: as §2
[4] = Half life in ICR mouse at 5 mg/kg, iv and 10 mg/kg, po; type: ADME, organism-based; conditions: in vivo
Procedure, shortened: (§3)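 Single dose given orally (10 mg/kg) or intravenously (5 mg/kg) to male ICR mice, 7 weeks old, n = 3 per route; pharmacokinetic parameters derived from these dosings.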

[5] = target: Cytochrome P450 2C9 (Homo sapiens, UniProt P11712); test: Inhibition of CYP2C9 (unknown origin) by fluorescence detection method; type: ADME
[6] = target: Cathepsin B (Homo sapiens, UniProt P07858); test: Inhibition of human cathepsin-B
Procedure, shortened: (§4)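 Human cathepsin B and K activity measured with a SensoLyte 520 cathepsin activity assay kit; LHVS as pan-cathepsin positive control.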

[7] = AUC (0 to 24 hrs) in ICR mouse at 5 mg/kg, iv and 10 mg/kg, po; type: ADME, organism-based; conditions: plasma; procedure, shortened: as §3
[8] = target: T1, Cathepsin S (Homo sapiens, UniProt P25774); test: Inhibition of cathepsin-S in human Jiyoye cells assessed as conversion of invariant chain Lip10 to CLIP; type: cell-based
Procedure, shortened: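 Jiyoye cells were stimulated with IFN-γ and treated with the inhibitor at 1, 10, 100 and 1000 nM, alongside untreated controls. The read-out was Lip10 accumulation.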
Target sequence in this assay (P25774 115-331 limits assumed): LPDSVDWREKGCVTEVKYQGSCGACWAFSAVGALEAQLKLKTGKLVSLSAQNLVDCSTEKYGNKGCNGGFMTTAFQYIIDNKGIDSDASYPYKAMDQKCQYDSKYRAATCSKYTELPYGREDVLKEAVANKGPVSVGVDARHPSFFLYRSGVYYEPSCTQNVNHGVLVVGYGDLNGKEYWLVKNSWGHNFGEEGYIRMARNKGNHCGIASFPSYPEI

[9] = target: T2, Cytochrome P450 1A2 (Homo sapiens, UniProt P05177); test: Inhibition of CYP1A2 (unknown origin) by fluorescence detection method; type: ADME
T2 sequence (P05177 whole entry): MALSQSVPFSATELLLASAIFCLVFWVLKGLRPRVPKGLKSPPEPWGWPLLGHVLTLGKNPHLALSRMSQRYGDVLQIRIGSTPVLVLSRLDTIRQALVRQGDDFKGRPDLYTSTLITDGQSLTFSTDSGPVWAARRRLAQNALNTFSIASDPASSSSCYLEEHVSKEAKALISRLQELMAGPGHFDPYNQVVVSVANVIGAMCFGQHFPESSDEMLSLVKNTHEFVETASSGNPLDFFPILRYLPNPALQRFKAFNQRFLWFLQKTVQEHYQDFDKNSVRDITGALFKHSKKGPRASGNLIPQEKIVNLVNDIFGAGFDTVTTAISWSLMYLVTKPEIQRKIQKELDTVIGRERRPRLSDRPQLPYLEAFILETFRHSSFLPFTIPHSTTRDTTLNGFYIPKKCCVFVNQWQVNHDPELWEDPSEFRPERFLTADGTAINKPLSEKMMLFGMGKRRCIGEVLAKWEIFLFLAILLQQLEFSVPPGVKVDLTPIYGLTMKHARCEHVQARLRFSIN

[10] = target: T3, Cathepsin K (Homo sapiens, UniProt P43235); test: Inhibition of human cathepsin-K; procedure, shortened: as §4
T3 sequence (P43235 whole entry): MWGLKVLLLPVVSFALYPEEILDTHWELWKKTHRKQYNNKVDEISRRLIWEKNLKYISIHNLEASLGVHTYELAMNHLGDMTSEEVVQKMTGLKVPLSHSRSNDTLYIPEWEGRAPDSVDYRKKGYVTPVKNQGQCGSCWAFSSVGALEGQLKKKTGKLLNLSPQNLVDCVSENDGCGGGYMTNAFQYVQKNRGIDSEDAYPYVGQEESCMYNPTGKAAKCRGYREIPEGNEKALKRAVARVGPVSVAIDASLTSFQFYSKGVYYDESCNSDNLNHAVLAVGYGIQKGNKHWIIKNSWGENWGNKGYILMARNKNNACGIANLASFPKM

[11] = AUC (0 to 24 hrs) in beagle dog at 1 mg/kg, iv and 10 mg/kg, po; type: ADME, organism-based, Canis lupus familiaris; conditions: plasma; procedure, shortened: as §2
[12] = Cmax in ICR mouse at 5 mg/kg, iv and 10 mg/kg, po; type: ADME, organism-based; conditions: in vivo; procedure, shortened: as §3
[13] = Cmax in beagle dog at 1 mg/kg, iv and 10 mg/kg, po; type: ADME, organism-based, Canis lupus familiaris; conditions: in vivo; procedure, shortened: as §2
[14] = Oral bioavailability in ICR mouse at 10 mg/kg; type: ADME, organism-based; conditions: in vivo; procedure, shortened: as §3
[15] = AUC (0 to 24 hrs) in Sprague-Dawley rat at 5 mg/kg, iv and 10 mg/kg, po; type: ADME, organism-based; conditions: plasma
Procedure, shortened: (§5)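 Male Sprague–Dawley rats, 7 weeks of age, received one oral dose of 10 mg/kg or one intravenous dose of 5 mg/kg (n = 3 each); pharmacokinetic parameters determined.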

[16] = target: Cytochrome P450 2D6 (Homo sapiens, UniProt P10635); test: Inhibition of CYP2D6 (unknown origin) by fluorescence detection method; type: ADME
[17] = Cmax in Sprague-Dawley rat at 5 mg/kg, iv and 10 mg/kg, po; type: ADME, organism-based; conditions: in vivo; procedure, shortened: as §5
[18] = target: T1, Cathepsin S; test: Inhibition of human cathepsin-S
Target sequence in this assay (P25774 whole entry): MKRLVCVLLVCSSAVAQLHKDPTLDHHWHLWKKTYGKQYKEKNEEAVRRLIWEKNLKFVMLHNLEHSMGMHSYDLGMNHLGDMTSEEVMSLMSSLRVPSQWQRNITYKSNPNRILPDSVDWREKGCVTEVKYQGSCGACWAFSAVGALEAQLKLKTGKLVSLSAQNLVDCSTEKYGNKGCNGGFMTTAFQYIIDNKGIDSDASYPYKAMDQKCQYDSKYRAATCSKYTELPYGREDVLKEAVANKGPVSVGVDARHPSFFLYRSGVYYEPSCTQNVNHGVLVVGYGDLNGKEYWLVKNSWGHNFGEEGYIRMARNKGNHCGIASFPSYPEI

[19] = target: Cytochrome P450 2C19 (Homo sapiens, UniProt P33261); test: Inhibition of CYP2C19 (unknown origin) by fluorescence detection method; type: ADME
[20] = tested on: Mus musculus; test: Antiarthritic activity in DBA1/J mouse assessed as decrease in collagen-induced arthritis score and degree of paw swelling at 30 mg/kg, po qd for 14 days; type: functional, organism-based; set-up: dose 30 mg/kg
Procedure, shortened: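 Male DBA1/J mice (8 weeks, n = 7/group) immunized intradermally at tail base with bovine type II collagen in complete Freund's adjuvant, boosted 3 weeks later with collagen in incomplete Freund's adjuvant. Oral dosing once daily at 30 mg/kg in 10% hydroxypropyl-β-cyclodextrin/water, or vehicle, for 14 days. Arthritis score and paw swelling graded per paw every 2–3 days for 2 weeks from day 10 post-boost.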

[21] = Half life in Sprague-Dawley rat at 5 mg/kg, iv and 10 mg/kg, po; type: ADME, organism-based; conditions: in vivo; procedure, shortened: as §5
[22] = Metabolic stability in rat liver microsomes assessed as compound remaining at 5 uM after 60 mins; type: ADME, Microsome; conditions: read-out: Stability; procedure, shortened: as §1
[23] = Metabolic stability in mouse liver microsomes assessed as compound remaining at 5 uM after 60 mins; type: ADME, Microsome; conditions: read-out: Stability; procedure, shortened: as §1
[24] = Metabolic stability in dog liver microsomes assessed as compound remaining at 5 uM after 60 mins; type: ADME, Canis lupus familiaris, Microsome; conditions: read-out: Stability; procedure, shortened: as §1
[25] = Oral bioavailability in Sprague-Dawley rat at 10 mg/kg; type: ADME, organism-based; conditions: in vivo; procedure, shortened: as §5
[26] = target: Cytochrome P450 3A4 (Homo sapiens, UniProt P08684); test: Inhibition of CYP3A4 (unknown origin) by fluorescence detection method; type: ADME
Cytochrome P450 3A4, sequence (P08684 whole entry): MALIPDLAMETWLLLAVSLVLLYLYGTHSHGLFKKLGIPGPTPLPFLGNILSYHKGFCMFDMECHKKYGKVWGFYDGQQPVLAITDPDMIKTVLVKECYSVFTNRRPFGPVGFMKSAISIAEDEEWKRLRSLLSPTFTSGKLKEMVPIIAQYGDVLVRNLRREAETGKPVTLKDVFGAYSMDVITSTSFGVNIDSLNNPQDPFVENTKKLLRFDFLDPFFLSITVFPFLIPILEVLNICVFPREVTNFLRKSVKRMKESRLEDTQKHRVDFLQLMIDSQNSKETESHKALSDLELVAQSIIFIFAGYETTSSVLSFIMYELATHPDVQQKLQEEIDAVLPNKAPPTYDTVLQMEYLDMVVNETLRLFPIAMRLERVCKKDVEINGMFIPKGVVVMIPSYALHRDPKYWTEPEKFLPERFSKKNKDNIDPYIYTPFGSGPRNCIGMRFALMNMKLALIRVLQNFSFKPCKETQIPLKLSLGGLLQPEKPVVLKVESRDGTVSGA

Cytochrome P450 2C19, sequence (P33261 whole entry): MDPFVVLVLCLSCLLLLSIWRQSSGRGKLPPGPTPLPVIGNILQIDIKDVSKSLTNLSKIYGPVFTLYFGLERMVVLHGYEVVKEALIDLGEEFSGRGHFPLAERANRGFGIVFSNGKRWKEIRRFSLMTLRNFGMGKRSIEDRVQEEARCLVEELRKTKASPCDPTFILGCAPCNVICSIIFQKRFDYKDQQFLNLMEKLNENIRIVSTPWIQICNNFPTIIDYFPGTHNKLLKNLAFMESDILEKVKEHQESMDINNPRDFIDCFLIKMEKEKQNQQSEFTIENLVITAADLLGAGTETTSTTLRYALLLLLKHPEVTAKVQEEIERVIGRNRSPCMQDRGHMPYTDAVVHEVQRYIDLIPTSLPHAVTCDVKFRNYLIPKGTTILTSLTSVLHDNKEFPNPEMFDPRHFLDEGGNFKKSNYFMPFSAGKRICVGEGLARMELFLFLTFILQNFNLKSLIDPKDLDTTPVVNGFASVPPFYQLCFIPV
Cytochrome P450 2C9, sequence (P11712 whole entry): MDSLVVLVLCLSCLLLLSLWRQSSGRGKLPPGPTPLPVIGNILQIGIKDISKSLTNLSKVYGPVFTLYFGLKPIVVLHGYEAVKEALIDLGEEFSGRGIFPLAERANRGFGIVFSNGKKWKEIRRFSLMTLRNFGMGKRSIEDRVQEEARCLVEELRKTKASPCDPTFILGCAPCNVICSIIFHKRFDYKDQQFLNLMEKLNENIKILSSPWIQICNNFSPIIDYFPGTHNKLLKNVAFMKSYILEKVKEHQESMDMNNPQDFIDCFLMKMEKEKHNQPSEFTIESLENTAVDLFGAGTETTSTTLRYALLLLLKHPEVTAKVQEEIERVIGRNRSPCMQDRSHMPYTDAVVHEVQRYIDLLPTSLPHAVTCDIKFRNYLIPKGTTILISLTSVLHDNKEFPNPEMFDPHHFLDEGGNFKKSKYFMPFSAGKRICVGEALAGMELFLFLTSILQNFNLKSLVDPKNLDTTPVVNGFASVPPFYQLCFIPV
Cytochrome P450 2D6, sequence (P10635 whole entry): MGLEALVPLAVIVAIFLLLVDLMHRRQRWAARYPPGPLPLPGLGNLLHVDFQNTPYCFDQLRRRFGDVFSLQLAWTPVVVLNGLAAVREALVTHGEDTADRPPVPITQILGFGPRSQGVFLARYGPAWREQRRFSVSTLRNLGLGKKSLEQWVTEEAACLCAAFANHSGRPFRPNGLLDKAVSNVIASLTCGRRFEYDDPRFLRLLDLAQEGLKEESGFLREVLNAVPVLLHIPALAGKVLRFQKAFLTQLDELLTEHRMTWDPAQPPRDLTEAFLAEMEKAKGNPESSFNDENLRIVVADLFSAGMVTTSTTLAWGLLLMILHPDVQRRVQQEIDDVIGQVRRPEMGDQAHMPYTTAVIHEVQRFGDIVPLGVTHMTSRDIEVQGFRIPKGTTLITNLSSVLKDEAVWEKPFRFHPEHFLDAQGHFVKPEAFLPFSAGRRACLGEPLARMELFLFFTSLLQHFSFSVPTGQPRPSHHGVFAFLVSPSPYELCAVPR

With `CC[C@H](NC(=O)[C@@H]1C[C@@H](S(=O)(=O)c2ccccc2)CN1C(C)=O)C(=O)c1nc2ccccc2o1` the remaining at 1 h, 5 µM [1] was 70%, the half-life [2] was 3.7 h and the bioavailability [3] was 48.6%. For the same molecule, the half-life [4] was 1.6 h, the IC50 [5] was 5000 nM and the IC50 [6] was greater than 10000 nM. For the same molecule, the AUC(0-t) [7] was 1030 ng·h/mL, the inhibition [8] was “Active” and the IC50 [9] was greater than 20000 nM. For the same molecule, the IC50 [10] was greater than 10000 nM, the AUC(0-t) [11] was 5050 ng·h/mL and the Cmax [12] was 1910 ng/mL. For the same molecule, the Cmax [13] was 3820 ng/mL, the bioavailability [14] was 28.7% and the AUC(0-t) [15] was 7250 ng·h/mL. It also gave an IC50 [16] greater than 20000 nM, a Cmax [17] of 3520 ng/mL and an IC50 [18] of 3.3 nM. The IC50 [19] was greater than 20000 nM, the Activity [20] was “Active” and the half-life [21] was 2.1 h. The remaining at 1 h, 5 µM [22] was 37%, the remaining at 1 h, 5 µM [23] was 37% and the remaining at 1 h, 5 µM [24] was 47%. The bioavailability [25] was 64.8% and the IC50 [26] was 9950 nM.
`CCC(NC(=O)[C@@H]1C[C@@H](S(=O)(=O)c2ccccc2)CN1C(=O)c1ccccc1)C(=O)c1nc2ccccc2o1` (some centres not stated) showed an IC50 [6] greater than 10000 nM, an IC50 [10] greater than 10000 nM and an IC50 [18] of 3 nM.
With `CC(=O)N1C[C@H](S(=O)(=O)c2ccccc2)C[C@H]1C(=O)NC(C)C(=O)c1nc2ccccc2o1` (some centres not stated) the IC50 [18] was 18.1 nM.
With `CC(=O)N1C[C@H](S(=O)(=O)c2ccccc2)C[C@H]1C(=O)NC(C(=O)c1nc2ccccc2o1)C(C)C` (some centres not stated) the IC50 [18] was 24.6 nM.
Work on `CCC(NC(=O)[C@@H]1C[C@@H](S(=O)(=O)c2ccccc2)CN1C(C)=O)C(=O)c1nc2ccccc2o1` (some centres not stated) yielded an IC50 [18] of 3.3 nM.
`CCC(NC(=O)[C@@H]1C[C@@H](S(=O)(=O)c2ccccc2Cl)CN1C(C)=O)C(=O)c1nc2ccccc2o1` (some centres not stated) showed an IC50 [18] of 2.3 nM.
`CCC(NC(=O)[C@@H]1C[C@@H](S(=O)(=O)c2ccccc2)CN1)C(=O)c1nc2ccccc2o1` (some centres not stated) showed an IC50 [18] of 156 nM.
`CCC(NC(=O)[C@@H]1C[C@@H](S(=O)(=O)c2ccc(-n3cccn3)cc2)CN1C(C)=O)C(=O)c1nc2ccccc2o1` (some centres not stated) showed an IC50 [18] of 3.2 nM.
`CCC(NC(=O)[C@@H]1C[C@@H](Sc2ccccc2)CN1C(C)=O)C(=O)c1nc2ccccc2o1` (some centres not stated) showed an IC50 [18] of 20.7 nM.
In the case of `CCC(NC(=O)[C@@H]1C[C@@H](S(=O)(=O)c2ccccc2)CN1C(=O)c1ccncc1)C(=O)c1nc2ccccc2o1` (some centres not stated), the IC50 [18] is reported as 3.3 nM.
For `CCC(=O)N1C[C@H](S(=O)(=O)c2ccccc2)C[C@H]1C(=O)NC(CC)C(=O)c1nc2ccccc2o1` (some centres not stated), the IC50 [18] was 3.1 nM.
Work on `CCC(NC(=O)[C@@H]1C[C@@H](S(=O)(=O)c2ccccc2)CN1C(=O)c1cccc(Cl)c1)C(=O)c1nc2ccccc2o1` (some centres not stated) yielded an IC50 [6] greater than 1000 nM, an IC50 [10] greater than 1000 nM and an IC50 [18] of 1.1 nM.
In the case of `CCC(NC(=O)[C@@H]1C[C@@H](S(=O)(=O)c2ccccc2)CN1C(=O)C1CCCCC1)C(=O)c1nc2ccccc2o1` (some centres not stated), the IC50 [6] is reported as greater than 10000 nM, the IC50 [10] is reported as greater than 10000 nM and the IC50 [18] is reported as 3.3 nM.
`CC(=O)N1C[C@H](S(=O)(=O)c2ccccc2)C[C@H]1C(=O)NC(Cc1ccccc1)C(=O)c1nc2ccccc2o1` (some centres not stated) gave an IC50 [18] greater than 100 nM.
For `O=C(CNC(=O)[C@@H]1C[C@@H](S(=O)(=O)c2ccccc2)CN1C(=O)C1CCCCC1)c1nc2ccccc2o1`, the IC50 [18] was 36.6 nM.
In the case of `CCC(NC(=O)[C@@H]1C[C@@H](S(=O)(=O)c2ccccc2)CN1C(=O)c1ccc(Cl)cc1)C(=O)c1nc2ccccc2o1` (some centres not stated), the IC50 [18] is reported as 2 nM.
